Mot1-301 SUMO: inhibitors of SUMOylation pathway: yeast Mot1-301 growth rescue; 1% of 320,000 active; growth rescue, % at 18.8 µM; S. cerevisiae Mot1-301 growth rescue, ATP luminescence, 38.5C; percent above DMSO median, 100 means doubled;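 active = every valid replicate shows activation above 250% relative to neutral control wells; inactive = the rest, any valid replicate at or below 250%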;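 also: OY570 slx delta 5 strain wells were the positive control but not used for scaling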
C2C12 statin: suppression of simvastatin myotoxicity; rescue of ATP level, % at 7.49 µM; 0.78% of 330,000 active; C2C12 myotubes + simvastatin, ATP luminescence, 48 h; scaled: DMSO 0, geranylgeraniol control 100; AID 602340;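 active = mean ATP rescue above about 67%, or every replicate alone reaching that limit, limit read from the data, passing the limit was not always enough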;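 also: myotubes were challenged with 10 µM simvastatin during compound exposure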
APOBEC3A inh: human APOBEC3A DNA deaminase inhibition; P31941; AID 493011; inhibition, % at 20 µM; recombinant A3A, FAM/TAMRA ssDNA deamination fluorescence; 0.41% of 330,000 active;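 active = at least 40% inhibition at 20 µM here, with at most 30% in a related deaminase screen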;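 also: plate controls were A3A with DMSO for no effect and wells lacking A3A enzyme for full effect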
Target sequence (P31941 whole entry, looked up): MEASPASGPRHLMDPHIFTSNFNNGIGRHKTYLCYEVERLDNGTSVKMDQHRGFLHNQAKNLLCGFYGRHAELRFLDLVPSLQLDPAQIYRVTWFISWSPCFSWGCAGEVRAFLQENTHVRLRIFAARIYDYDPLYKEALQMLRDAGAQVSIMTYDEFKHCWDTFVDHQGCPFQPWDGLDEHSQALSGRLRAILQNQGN
A3G deaminase: APOBEC3G (human) deaminase inhibition; Q9HC16; recombinant A3G, ssDNA deamination FAM/TAMRA fluorescence; inhibition, % at 20 µM; 0.28% of 330,000 active; AID 493012;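 active = inhibition of at least 40% at 20 µM, with no more than 30% in the related APOBEC3A deaminase screen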;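 also: plate controls were DMSO wells with A3G for no effect and wells lacking A3G enzyme for full effect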
ASAP1 GAP inh: inhibitors of human ASAP1 ArfGAP activity. Q9ULH1. ASAP1-stimulated ARF1 GTP hydrolysis, GDP FP detection. inhibition, % at 16.5 µM. 0.19% of 360,000 active. AID 624377; in the data active = inhibition above about 25%;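 also: 0% = vehicle with enzyme and substrate and 100% = no enzyme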
Target sequence (Q9ULH1 325-724 limits assumed): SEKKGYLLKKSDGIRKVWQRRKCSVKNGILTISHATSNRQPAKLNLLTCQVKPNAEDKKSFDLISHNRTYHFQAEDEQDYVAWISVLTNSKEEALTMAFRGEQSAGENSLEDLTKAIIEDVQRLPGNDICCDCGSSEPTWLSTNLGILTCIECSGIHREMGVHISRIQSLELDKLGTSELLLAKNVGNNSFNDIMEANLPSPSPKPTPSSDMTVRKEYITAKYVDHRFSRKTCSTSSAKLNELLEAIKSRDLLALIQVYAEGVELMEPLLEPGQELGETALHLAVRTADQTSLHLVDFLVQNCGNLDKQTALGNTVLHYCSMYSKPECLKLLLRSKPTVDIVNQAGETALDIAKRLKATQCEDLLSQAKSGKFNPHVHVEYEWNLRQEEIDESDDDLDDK
ARFGAP1 inhibitor: inhibitors of rat ARFGAP1; inhibition, % at 16.5 µM; Arfgap1-stimulated ARF1 GTP hydrolysis, GDP FP detection; 0.26% of 360,000 active; Q62848;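 active = inhibition above a per-plate limit, mean inhibition of low control wells plus 3 SD, cut at about 25% in these data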;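 also: 0% = DMSO wells with enzyme and 100% = wells lacking Arfgap1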
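System: truncated rat Arfgap1 GAP domain / Benchmarks: high control wells lacking Arfgap1, low control full reaction with DMSO / Times: compound-enzyme preincubation 20 min, reaction 120 min, detection 60 min, 25 °C / Repeats: one replicate per compound / Also added: human ARF1(Δ1-17)-GTP substrate / Measured by: Tracer-displacement fluorescence polarization with EDTA stop, 620/688 nm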
Starred values were filed as active, the others as inactive; x = no result shown; + = active, no number. Compounds with a hit are over-represented: about 2.1% of the library has one in this group of screens.

SMILES	Mot1-301 SUMO	C2C12 statin	APOBEC3A inh	A3G deaminase	ASAP1 GAP inh	ARFGAP1 inhibitor
CNC(=O)C[C@@H]1CC[C@@H]2[C@@H](COc3ccc(NC(=O)c4ccc(C(F)(F)F)cc4)cc3C(=O)N2C)O1	x	-10	x	x	x	x
Cc1cc(C)n(C(=O)c2ccc(C)c(S(=O)(=O)N3CCCC3)c2)n1	-18	95*	-11	-4	14	0
C#CCSc1nc(=O)c2cccnc2n1-c1ccc(C)cc1	4	132*	-5	-15	1	-1
CC(C)c1ccc(OCCCCN2CCCCC2)cc1	352*	-11	-2	-7	-10	0
O=C(Nc1ccc(S(=O)(=O)NC2=NCCCCC2)cc1)c1ccc([N+](=O)[O-])s1	118	86*	4	-4	-12	7
O=C(CN1CCCC1)NCC12CC3CC(CC(C3)C1)C2	331	-10	1	1	15	1
C=CCn1c(SCC(=O)Nc2ccc(N(C)C)cc2)nnc1-c1cccc(C)c1	9	84*	-4	-7	-3	-6
O=C(C[C@H]1CC[C@@H]2[C@H](COC[C@H](O)CN2CC2CCCCC2)O1)NCc1ccc(Cl)cc1	x	31	x	x	x	x
O=C(C[C@@H]1C[C@@H]2c3cc(NC(=O)Nc4ccc(F)cc4)ccc3O[C@@H]2[C@@H](CO)O1)NC1CCCC1	x	3	x	x	x	x
CCC(C)NC(=O)Cn1c(=O)n(CCCC(=O)NCc2ccccc2Cl)c(=O)c2ccccc21 (stereo not given)	-3	134*	0	-4	-4	-4
CCC(=O)N(C)C[C@@H]1Oc2ncc(-c3ccccc3C)cc2C(=O)N([C@H](C)CO)C[C@H]1C	x	18	x	x	x	x
CCOc1ccc(C(=O)Nc2ccc(N3CCN(C(C)=O)CC3)cc2)cc1[N+](=O)[O-]	37	x	-1	-3	13	6
COCC(COCCCNC(=O)Nc1ccc(Br)cc1)OC (stereo not given)	75	108*	-3	-9	-4	16
O=C(O)CCSCCC(=O)O	-18	91*	0	-10	3	6
Cc1ccc2c(c1)NC(C(C)(C)C)CO2 (stereo not given)	6	115*	-3	0	7	2
C[C@@H]1CN([C@@H](C)CO)C(=O)c2cc(C#CC3(O)CCCC3)cnc2O[C@H]1CN(C)C(=O)Cc1ccncc1	x	10	x	x	x	x
C[C@H]1CN([C@@H](C)CO)C(=O)c2cc(NC(=O)Cc3cn(C)c4ccccc34)ccc2O[C@@H]1CN(C)Cc1ccc(-c2ccccc2)cc1	x	46	x	x	x	x
Cc1ccc(SCCNC(=S)Nc2cc(C)cc(C)c2)cc1	25	117*	0	-5	4	-7
O=C(O)c1ccc(N2C(=O)c3cccc4c(C(=O)O)ccc(c34)C2=O)cc1	0	x	x	x	-1	6
CO[C@@H]1CN(C)C(=O)c2cc(NC(=O)C3CCOCC3)ccc2OC[C@@H](C)N(S(=O)(=O)c2ccc(Cl)cc2)C[C@H]1C	x	3	x	x	x	x
C[C@@H]1CN([C@H](C)CO)C(=O)c2c(c3ccccc3n2C)-c2ccccc2CO[C@@H]1CN(C)S(=O)(=O)c1ccc(Cl)cc1	x	48	x	x	x	x
CCc1ccc(OCC(=O)NNC(=O)c2cc3ccccc3o2)cc1	-3	81*	4	3	16	5
CNC[C@H]1Oc2ccc(NC(=O)Cn3cnnn3)cc2C(=O)N([C@H](C)CO)C[C@@H]1C	x	17	x	x	x	x
Cn1c(CCN2CCCCC2)nc2cc(NC(=O)Nc3ccccc3)ccc21	x	116*	-4	-10	11	11
O=C(CCCc1c[nH]c2ccccc12)Nc1ccc(S(=O)(=O)Nc2ncccn2)cc1	759*	-3	-4	-9	-7	-3
SMILES	Mot1-301 SUMO	C2C12 statin	APOBEC3A inh	A3G deaminase	ASAP1 GAP inh	ARFGAP1 inhibitor
CO[C@@H]1CN(C)C(=O)c2ccc(NS(=O)(=O)CC(F)(F)F)cc2OC[C@@H](C)N(Cc2ccccn2)C[C@H]1C	x	-3	x	x	x	x
CCC(C)(NC(=O)CNC(C)=O)C(=O)NC1CCCCC1 (stereo not given)	19	112*	-1	1	-2	-10
O=C(C[C@@H]1C=C[C@H](NC(=O)c2ccc3c(c2)OCO3)[C@H](CO)O1)NCc1ccc(Cl)cc1	x	2	x	x	x	x
CO[C@@H]1CN(C)C(=O)c2cc(NC(=O)C3CC3)ccc2OC[C@H](C)N(C(=O)CN2CCOCC2)C[C@H]1C	x	-1	x	x	x	x
COc1ccccc1-c1n[nH]c(=S)n1N	19	-1	-6	-2	-16	-11
O=C(Nc1cccc(Cl)c1)N1C[C@@H]2[C@H](c3ccccc31)[C@@H](CO)N2C(=O)C1CCCC1	x	-7	x	x	x	x
CCc1nnc(NC(=O)COc2ccc3c(c2)OCO3)s1	260*	3	1	-7	8	5
Cc1nc2cc(C(=O)NCCN3CCOCC3)ccc2n1-c1ccc(F)cc1F	-10	98*	-3	-3	9	4
O=C(COC(=O)c1c[nH]c(=O)[nH]c1=O)Nc1ccccc1Br	808*	-26	-4	-4	-5	-7
Fc1cccc(CN2CCN3CCCC3C2C2CCCCC2)c1 (stereo not given)	452	129*	-4	-7	-6	-15
Fc1ccc2cc(-c3ccsc3)ncc2c1	282*	2	-1	-5	-3	10
Cc1cccc(C(=O)Nc2cc(OCc3cccc(F)c3)c(Cl)cc2Cl)c1	-1	113*	-1	-2	3	-3
C[C@H]1CN([C@@H](C)CO)C(=O)c2cc(NC(=O)CCC(F)(F)F)ccc2O[C@@H]1CN(C)Cc1ccc(Cl)c(Cl)c1	x	-44	x	x	x	x
COc1ccccc1N1CCN(Cc2nc3ccccc3[nH]2)CC1	-15	-1	-5	15	2	3
O=[N+]([O-])c1cccc(-c2n[nH]c(=S)n2Cc2ccccc2)c1	x	x	-7	29	1	7

Source: PubChem BioAssay (several laboratories)
